The text below walks through data of ChEMBL document CHEMBL1148449, “Discovery, modeling, and human pharmacokinetics of N-(2-acetyl-4,6-dimethylphenyl)-3-(3,4-dimethylisoxazol-5-ylsulfamoyl)thiophene-2-carboxamide (TBC3711), a second generation, ETA selective, and orally bioavailable endothelin antagonist” (J Med Chem, 2004).

As usually defined, the half-life is the time needed for the level to fall by half in the phase considered. Usually AUC stands for concentration integrated over time. As a reminder, the Cmax is the highest concentration seen after dosing. The term IC50 denotes the concentration that gives 50% inhibition. As a reminder, the ED50 is the dose that gives a 50% effect, or the effect in half of the subjects. One may read the Ki as a dissociation constant, usually derived from enzyme kinetics or from competition with a known ligand.

The nature of series [1]: Half life period was determined. The class given is ADME, organism-based. Particulars: rat, in vivo. In a few lines: (§1)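 Rats given 50 mg/kg orally. Plasma was separated at once by centrifugation and stored at -80 °C. Proteins were precipitated with acetonitrile and drug measured by HPLC to give Cmax, AUC and t1/2.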
Series [2] is described as follows: (§2) Compound was evaluated for area under the curve expressed as (h*ug/ml). The class given is ADME, organism-based. More on the design: concentration or dose not given beside the values. Particulars: rat, in vivo. In a few lines: as §1
Series [3] can be described thus: Cmax in rat plasma after oral dose (50 mg/Kg). The class given is ADME, organism-based. More on the design: dose 50 mg/Kg, route oral. Summed up: as §1
Series [4] addresses T1, Endothelin-1 receptor (Homo sapiens, UniProt P25101).
T1 sequence (P25101 whole entry): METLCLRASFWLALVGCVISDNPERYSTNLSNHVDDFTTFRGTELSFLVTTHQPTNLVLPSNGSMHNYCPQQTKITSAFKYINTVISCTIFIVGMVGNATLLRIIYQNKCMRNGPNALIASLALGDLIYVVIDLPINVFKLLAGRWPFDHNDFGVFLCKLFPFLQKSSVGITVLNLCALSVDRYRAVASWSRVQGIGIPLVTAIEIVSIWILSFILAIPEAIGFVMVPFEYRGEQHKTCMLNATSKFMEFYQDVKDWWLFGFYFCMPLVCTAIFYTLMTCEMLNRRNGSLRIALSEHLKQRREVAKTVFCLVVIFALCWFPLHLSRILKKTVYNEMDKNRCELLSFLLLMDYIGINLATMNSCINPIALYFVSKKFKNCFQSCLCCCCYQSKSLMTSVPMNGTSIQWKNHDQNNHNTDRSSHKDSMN
In words: Displacement of [125I]ET-1 from Endothelin A receptor. A general note: Displacement assays read how much labelled ligand stays bound in the presence of the test substance.

Series [5] concerns the target Endothelin-1 receptor (Homo sapiens) (UniProt P25101). Nature of the series: Selectivity towards endothelin A receptor in human.
Series [6] deals with Rattus norvegicus. Nature of the series: Compound was evaluated for oral dose to effect 50% inhibition of mean pulmonary arterial pressure (MPAP. The class given is functional, Artery. In a few lines:
(§3)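 Acute hypoxia-induced pulmonary hypertension model in rats. Compound given orally; the oral dose giving 50% inhibition of the increase in mean pulmonary arterial pressure is reported.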

The nature of series [7]: Compound was evaluated for oral bioavailability in rats. The settings on record: rat, in vivo.
The subject of series [8] is Rattus norvegicus. Nature of the series: Compound was evaluated for oral dose to effect 50% inhibition of mean pulmonary arterial pressure (MPAP). It is filed as functional, Artery. Summed up:
as §3

Series [9] is described as follows: Half life period was determined; 6-7. The settings on record: human. It is filed as ADME.
The nature of series [10]: Compound was evaluated for oral bioavailability in human. The class given is ADME, organism-based. Particulars: in vivo, read-out: Activity.
Series [11] concerns the target Endothelin receptor (Rattus norvegicus) (UniProt P26684+P21451). In words: Selectivity for endothelin A receptor over endothelin receptor B. It is filed as protein assay.
Series [12] can be described thus: Half life period was evaluated in rat. The settings on record: in vivo.
Series [13] in a line: Half life period was evaluated in rat; 5.9-7.5. The settings on record: in vivo. It is filed as ADME, organism-based. Summed up:
as §1

A short description of series [14]: as §2. The class given is ADME. The settings on record: human. In a few lines: as §1
Series [15] can be described thus: Half life period was evaluated in dog; 4-4.8. The class given is ADME, organism-based, Canis lupus familiaris. Particulars: in vivo.
Series [16] concerns the target T2, Endothelin-1 receptor (Rattus norvegicus, UniProt P26684).
T2 sequence (P26684 whole entry): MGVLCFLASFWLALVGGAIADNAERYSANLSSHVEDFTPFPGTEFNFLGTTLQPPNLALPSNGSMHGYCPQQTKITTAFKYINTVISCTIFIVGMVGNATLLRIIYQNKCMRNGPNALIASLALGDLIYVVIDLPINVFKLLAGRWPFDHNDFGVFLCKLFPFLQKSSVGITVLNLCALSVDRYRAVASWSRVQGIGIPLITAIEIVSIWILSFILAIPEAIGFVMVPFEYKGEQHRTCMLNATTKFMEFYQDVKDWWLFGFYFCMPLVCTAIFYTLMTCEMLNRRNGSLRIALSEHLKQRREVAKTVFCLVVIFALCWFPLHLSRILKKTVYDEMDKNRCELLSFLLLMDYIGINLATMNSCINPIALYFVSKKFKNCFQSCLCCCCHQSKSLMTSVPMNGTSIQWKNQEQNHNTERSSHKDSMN
In words: Binding affinity towards Endothelin A receptor.

Series [17] is described as follows: Half life period was evaluated in human. The class given is ADME.
Series [18] in a line: Compound was evaluated for oral bioavailability in dog; 90-100. It is filed as ADME, organism-based, Canis lupus familiaris. The settings on record: in vivo, read-out: Activity.
Series [19] relates to Rattus norvegicus. Nature of the series: Compound was evaluated for oral dose to effect 50% inhibition of mean pulmonary arterial pressure. The class given is functional, Artery. In a few lines:
as §3

The target of series [20] is T3, Endothelin receptor type B (Homo sapiens, UniProt P24530).
T3 sequence (P24530 whole entry): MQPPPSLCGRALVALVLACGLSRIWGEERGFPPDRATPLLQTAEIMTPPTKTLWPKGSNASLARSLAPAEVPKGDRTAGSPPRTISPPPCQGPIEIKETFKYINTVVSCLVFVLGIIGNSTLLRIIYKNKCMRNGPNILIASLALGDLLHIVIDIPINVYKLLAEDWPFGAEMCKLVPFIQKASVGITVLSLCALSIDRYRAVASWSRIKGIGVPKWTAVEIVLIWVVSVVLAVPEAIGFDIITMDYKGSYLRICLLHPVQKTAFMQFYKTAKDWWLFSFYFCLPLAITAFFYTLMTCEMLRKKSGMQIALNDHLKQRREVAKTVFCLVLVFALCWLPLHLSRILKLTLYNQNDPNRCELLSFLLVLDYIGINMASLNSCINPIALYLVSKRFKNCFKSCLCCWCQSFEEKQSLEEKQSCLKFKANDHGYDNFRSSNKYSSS
In words: Inhibitory concentration towards endothelin B receptor in human. It is filed as functional.

Chain of Endothelin receptor (Rattus norvegicus) (P21451 whole entry, looked up, one chain of several): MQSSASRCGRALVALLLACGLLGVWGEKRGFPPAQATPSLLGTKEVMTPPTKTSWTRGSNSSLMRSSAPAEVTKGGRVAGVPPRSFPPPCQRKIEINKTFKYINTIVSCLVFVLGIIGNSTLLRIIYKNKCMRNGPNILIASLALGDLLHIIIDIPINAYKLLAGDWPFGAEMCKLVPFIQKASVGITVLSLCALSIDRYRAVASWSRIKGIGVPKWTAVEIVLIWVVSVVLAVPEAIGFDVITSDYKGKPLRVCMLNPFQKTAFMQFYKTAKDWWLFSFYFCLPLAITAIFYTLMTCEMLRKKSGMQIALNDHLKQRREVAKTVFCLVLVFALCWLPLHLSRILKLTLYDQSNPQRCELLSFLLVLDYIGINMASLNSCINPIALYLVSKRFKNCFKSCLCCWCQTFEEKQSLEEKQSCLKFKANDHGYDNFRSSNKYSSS

`Cc1cc(C)c(NC(=O)c2sccc2S(=O)(=O)Nc2onc(C)c2Cl)c(C(=O)CS(C)(=O)=O)c1` gave a half-life in [1] of 12.2 h. In addition, the exposure (AUC) in series [2] amounted to 636 µg·h/mL. In addition, the Cmax in series [3] was determined as 37.3 µg/mL. On Endothelin-1 receptor [4], this compound displayed an IC50 of 0.1 nM. This compound also gave a Selectivity in series [5] of 66500. This compound also gave an ED50 in the series on Rattus norvegicus [6] greater than 5 mg/kg. Moreover, the bioavailability in series [7] was 16%.

With `CC(=O)c1cc(C)cc(C)c1NC(=O)c1sccc1S(=O)(=O)Nc1onc(C)c1C`, the half-life is 5.3 h in series [1] and 7 h in series [9]. In series [2], the exposure (AUC) turned out to be 1310 µg·h/mL. The same compound came in with an Activity with Rattus norvegicus [8] of less than 1 mg/kg. Moreover, the Cmax in series [3] worked out at 180 µg/mL. At Endothelin-1 receptor [4], this compound registered an IC50 of 0.08 nM. This compound also returned a Selectivity in series [5] of 441000. The values for the bioavailability in series [7] and in series [10] were roughly 100% and greater than 80%, respectively.

Consider `COc1ccccc1Oc1c(NS(=O)(=O)c2ccc(C(C)C)cn2)nc(-c2ccnc(-c3nnn[nH]3)c2)nc1OCCO` [TEZOSENTAN], for which, in series [11], the Selectivity came to 56. In addition, the half-life in [12] is 7.8 min. Further, the IC50 at Endothelin-1 receptor [4] came out at 23 nM.

As for `Cc1cc2c(cc1CC(=O)c1sccc1S(=O)(=O)Nc1onc(C)c1Cl)OCO2` [SITAXENTAN], the figures for the Selectivity in series [11] and in [5] were 7000 and 6500, respectively. In addition, the half-life in series [13] was 7.5 h; in [15], 4.8 h; in series [17], 6.46 h. Besides, the AUC in [14] was found to be 33 µg·h/mL. The Ki on Endothelin-1 receptor [16] was 0.43 nM. The results for the bioavailability in [18] and in series [10] were 100% and roughly 80%, respectively. For the same compound, in the series with Rattus norvegicus [19], the Activity amounted to 2.5 mg/kg. Besides, in [20], the half-maximal inhibitory concentration (IC50) is 9800 nM.
